Reference: ChEMBL document CHEMBL4765348, “Discovery of the first Mycobacterium tuberculosis MabA (FabG1) inhibitors through a fragment-based screening” (Eur J Med Chem, 2020)
The source made the active and inactive calls. No cut-off for these calls is given here.

How the values were obtained:
[1] = (§1) Inhibition of Mycobacterium tuberculosis His6-tagged MabA expressed in Escherichia coli BL21 (DE3) assessed as reduction in HBCoA formation using AcAcCoA as substrate preincubated for 30 mins followed by substrate and 100 uM NADPH addition and measured after 15 mins by LC-MS/MS analysis
[2] = test system: Mycobacterium tuberculosis; experiment: as §1, with “formation at 1 mM” for “formation”, “for 10 to” for “for”, “and” for “and 100 uM”, “analysis relative to control” for “analysis”; conditions: time 10-45 min
Procedure, shortened: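 Single-point screen of His6-MabA purified by Ni2+-affinity. Compound at 1 mM was preincubated 10 or 30 min at 23 °C with 400 nM enzyme in 100 mM Hepes pH 7. Reaction ran 15 min with 50 µM AcAcCoA and 50 µM NADPH in 1% DMSO, then was stopped with 1% TFA containing 5 µM butyryl-CoA internal standard. HBCoA/BCoA was measured by LC-MS/MS MRM. % inhibition was taken relative to DMSO and 200 µM INH-NADP adduct controls.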

[3] = test system: Mycobacterium tuberculosis; experiment: Antimycobacterial activity against GFP-tagged Mycobacterium tuberculosis H37Rv assessed as inhibition of microbial growth incubated for 5 days by fluorescence assay; type: functional; conditions: 120 h
Procedure, shortened: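 M. tuberculosis H37Rv expressing GFP, grown in 7H9 with 0.2% glycerol and 0.05% Tween80, diluted to OD600 0.02. Ten 3-fold dilutions from 300 μM to 15 nM, 0.3% DMSO. Incubated 5 days at 37 °C, fluorescence read at Ex/Em 485/535 nm. Two independent replicates. Rifampicin, isoniazid and ethionamide served as positive controls.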

[4] = test system: Mycobacterium tuberculosis; experiment: Antimycobacterial activity against Mycobacterium tuberculosis H37Ra assessed as inhibition of microbial growth incubated for 4 weeks in culture medium at pH 6.8; type: functional; conditions: 672 h
[5] = test system: Mycobacterium tuberculosis; experiment: Binding affinity to Mycobacterium tuberculosis His6-tagged MabA expressed in Escherichia coli BL21 (DE3) at 100 uM by 19FNMR analysis
[6] = test system: Mycobacterium tuberculosis; experiment: Non-competitive inhibition of Mycobacterium tuberculosis MabA expressed in Escherichia coli BL21 (DE3) assessed as reduction in HBCoA formation using AcAcCoA as substrate preincubated for 30 mins followed by substrate and 50 to 500 uM NADPH addition and measured after 15 mins by LC-MS/MS analysis; conditions: time 45.0 min
Procedure, shortened: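 Dose-response MabA assay (400 nM enzyme, 50 μM AcAcCoA, 30 min preincubation at 22 °C, 15 min reaction, LC-MS/MS HBCoA/BCoA) run at NADPH 50 and 500 μM. Test compound was tested at 8 points, 3-fold from 1 mM to 0.46 μM. INH-NADP adduct was tested from 200 μM to 0.09 μM. IC50s were compared between NADPH levels.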

[7] = test system: Mycobacterium tuberculosis; experiment: Inhibition of Mycobacterium tuberculosis His6-tagged MabA expressed in Escherichia coli BL21 (DE3) assessed as reduction in HBCoA formation up to 100 uM using AcAcCoA as substrate preincubated for 10 to 30 mins followed by substrate and NADPH addition and measured after 15 mins by LC-MS/MS analysis; conditions: dose microM <=100, time 10-45 min
[8] = Solubility of compound in PBS buffer at pH 7.4 incubated for 24 hrs under shaking conditions by LC-MS/MS analysis; type: physicochemical
Procedure, shortened: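 10 mM DMSO stock diluted 1:50 into PBS pH 7.4 or MeOH, in triplicate. Shaken 24 h at room temperature, centrifuged and filtered through 0.45 μm, then diluted in MeOH for LC-MS/MS MRM. Solubility is the PBS/MeOH signal-area ratio.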

[9] = Lipophilicity, logD of compound in octanol and PBS buffer at pH 7.4 incubated for 2 hrs under shaking condition by LC-MS/MS analysis; type: physicochemical
Procedure, shortened: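 10 mM DMSO stock diluted 1:50 into 1/1 octanol/PBS pH 7.4, shaken 2 h at room temperature. Each phase was diluted in MeOH and quantified by LC-MS/MS MRM (ES−). LogD is the log of the octanol/PBS concentration ratio. Run in triplicate.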

| SMILES | IC50 [1] [µM] | inhibition [2] [%] | also measured |
| --- | --- | --- | --- |
| CC(C)(C)OC(=O)Nc1cc2ccccc2cc1C(=O)O | 310 | 100 |  |
| C/C=C/C=C/C(=O)Nc1c[nH]c(=O)[nH]c1=O | 65 |  | MIC90 [3]: > 300 µM |
| CC(=O)Oc1ccccc1C(=O)O [ASPIRIN] |  |  | MIC [4]: 33 µg/mL |
| O=C(O)c1cc2sccc2[nH]1 | 185 |  | MIC90 [3]: > 300 µM |
| O=C(Nc1ccc(I)cc1C(=O)O)c1ccc(Cl)c(C(F)(F)F)c1 | 59 |  | Activity [5]: Active |
| O=C(Nc1ccc(I)cc1C(=O)O)c1ccc(Cl)nc1 | 147 |  |  |
| O=C(Cc1ccccc1)Nc1ccc(I)cc1C(=O)O | > 500 |  |  |
| C=CCOC(=O)Nc1ccc(I)cc1C(=O)O | > 500 | 83 |  |
| CC(C)(C)OC(=O)Nc1ccc(Oc2ccccc2)cc1C(=O)O | 243 | 100 |  |
| O=C(CCCc1ccccc1)Nc1ccc(I)cc1C(=O)O | 186 |  |  |
| O=C(O)c1cc(I)ccc1NC(=O)C1Cc2ccccc2C1 | 140 |  |  |
| Cc1cccc(Nc2ccccc2C(=O)O)c1C [MEFENAMIC ACID] |  |  | MIC [4]: 33 µg/mL |
| O=C(Nc1ccc(I)cc1C(=O)O)c1cccc(Cl)c1 | 70 |  |  |
| CC(C)(C)OC(=O)Nc1ccc(I)cc1C(=O)O |  | 100 | MIC90 [3]: 300 µM; inhibition [6]: Active |
| CC(C)COC(=O)Nc1ccc(I)cc1C(=O)O | 310 | 100 |  |
| COc1ccc(NC(=O)OC(C)(C)C)c(C(=O)O)c1 | > 1000 | 31 |  |
| O=C(O)c1ccccc1 [BENZOIC ACID] |  |  | MIC [4]: 33 µg/mL |
| CC/C(C)=C1\OC(=O)[C@H](C)[C@H](O)[C@H](Cc2cccnc2)NC(=O)[C@@H](NC(=O)c2ncccc2O)[C@@H](C)OC1=O |  |  | inhibition [7]: inactive |
| Cc1ccc(C(=O)Nc2ccc(I)cc2C(=O)O)cc1 | 95 |  |  |
| CCc1cc(C(N)=S)ccn1 [ETHIONAMIDE] |  |  | MIC [3]: 2 µg/mL |
| O=C(Nc1ccc(I)cc1C(=O)O)c1ccc(C(F)(F)F)cc1 | 69 |  | Activity [5]: Active |
| CC(C)(C)OC(=O)Nc1ccccc1C(=O)O | > 1000 | 31 |  |
| Oc1cc(Cl)ccc1Oc1ccc(Cl)cc1Cl |  |  | inhibition [7]: inactive |

| SMILES | IC50 [1] [µM] | inhibition [2] [%] | also measured |
| --- | --- | --- | --- |
| O=C(O)c1cc(I)ccc1NC(=O)C1CCc2ccccc2C1 (stereo unspecified) | 109 |  |  |
| O=C(O)c1cc(I)ccc1NC(=O)C1CC1 | > 500 |  |  |
| NNC(=O)c1ccncc1 [ISONIAZID] |  |  | MIC [3]: 0.125 µg/mL |
| O=C(O)c1ccccc1O [SALICYLIC ACID] |  |  | MIC [4]: 33 µg/mL |
| O=C(Nc1ccc(I)cc1C(=O)O)OCc1ccccc1 | 92 | 100 |  |
| CO[C@H]1/C=C/O[C@@]2(C)Oc3c(C)c(O)c4c(O)c(c(/C=N/N5CCN(C)CC5)c(O)c4c3C2=O)NC(=O)/C(C)=C\C=C\[C@H](C)[C@H](O)[C@@H](C)[C@@H](O)[C@@H](C)[C@H](OC(C)=O)[C@@H]1C [RIFAMPIN] |  |  | MIC [3]: 0.004 µg/mL |
| O=C1NC(=S)NC(=O)C1C/C=C/c1ccccc1 | 40 |  | MIC90 [3]: > 300 µM |
| O=C(CCc1ccccc1)Nc1ccc(I)cc1C(=O)O | 295 |  |  |
| CC(C)(C)OC(=O)Nc1ccc(-c2ccccc2)cc1C(=O)O | 194 | 100 |  |
| CN(C(=O)OC(C)(C)C)c1ccc(I)cc1C(=O)O | 1000 | 50 |  |
| O=C(Nc1ccc(I)cc1C(=O)O)c1ccc(Cl)cc1 | 53 |  |  |
| O=C(Nc1ccc(I)cc1C(=O)O)c1ccc(Cl)c(Cl)c1 | 38 |  | solubility thermodynamic at 24 h [8]: > 200 µM; MIC90 [3]: 300 µM; logD at 2 h [9]: 3.4 |
| COC(=O)c1cc(I)ccc1NC(=O)OC(C)(C)C | > 1000 | 0 |  |
| O=C(Nc1ccc(I)cc1C(=O)O)c1ccccc1 | 145 |  |  |
| O=C(Nc1ccc(I)cc1C(=O)O)c1ccc(Cl)cc1Cl | 126 |  |  |
| CC1(C#CC(=O)O)CC1(Cl)Cl (stereo unspecified) | 25 |  | MIC90 [3]: > 300 µM |
| CC(C)(C)OC(=O)Nc1ccc(Br)cc1C(=O)O | 470 | 95 |  |
| O=C(Nc1ccc(I)cc1C(=O)O)c1ccncc1 | > 400 |  |  |
| CC(C)(C)OC(=O)Nc1ccc(F)cc1C(=O)O | 470 | 38 |  |
| O=C1Nc2ccc(Br)cc2C1=O | 72 |  | MIC90 [3]: > 300 µM |
| O=C(Nc1ccc(I)cc1C(=O)O)c1ccc(OC(F)(F)F)cc1 | 84 |  | Activity [5]: Active |
| CC(C)(C)OC(=O)Nc1ccc(Cl)cc1C(=O)O | > 500 | 77 |  |
